In the RNAGym collection of RNA variant scans (doi:10.1126/science.aae0568):
Variants at the floor of the assay were thinned out.

B1: tRNA (parent)
chain: GUUCCGUUGGCGUAAUGGUAACGCGUCUCCCUCCUAAGGAGAAGACUGCGGGUUCGAGUCCCGUACGGAACG

Variants of: B1
Test: yeast fitness relative to wild type (ratio to wild type); higher = fitter; tRNA-Arg(CCU), competitive growth, 37 C, YPD
Method in brief: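 Genotype frequency changes were the basis for Darwinian fitness relative to wild type. The frequencies came from 100-nucleotide paired-end sequencing of gene amplicons from the start population and each end population of pooled yeast strains with tRNA-Arg(CCU) gene variants at the native locus. Competition ran in YPD at 37°C for 24 hours in six replicates, genotypes needed ≥ 100 starting reads, and estimates < 0.5 were set to 0.5.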

Row | Variant | yeast fitness
1 | GUUCCGUUGGCGUAGUGGUAACGCGUCUCCCUCCUAAGGAGAACACUGCGGGUUCGUGUCCCGUACGGAACG [A15G G44C A57U] | ≤ 0.5
2 | GUUCCGUUGGCGUAGUGGUAACGCGUCUCCCUCCUAAGGAGAACACUGCGGGUUCGAGUCCCGUCCGGAACG [A15G G44C A65C] | ≤ 0.5
3 | GUUCCGUUGGCGUAGUGGUAACGCGUCUCCCUCCUAAGGAGAAUACUGCGGGUUCGUAUCCCGUAGGGAACG [A15G G44U A57U G58A C66G] | ≤ 0.5
4 | GUUCCGUUGGCGUAGUGGUAACGCGUCUCCCUCCUAAGGAGAAGACUACGGGUUCGAGUCCCGUACGGAACG [A15G G48A] | 0.879
5 | GUUCCGUUGGCGUAGUGGUAACGCGUCUCCCUCCUAAGGAGAAGACUACGGGUUCGAGUCCCGUAUGGAACG [A15G G48A C66U] | 0.747
6 | GUUCCGUUGGCGUAGUGGUAACGCGUCUCCCUCCUAAGGAGAAGACUCCGGGUUCGAGUCCCGUACGGAACG [A15G G48C] | 0.841
7 | GUUCCGUUGGCGUAGUGGUAACGCGUCUCCCUCCUAAGGAGAAGACUCCGAGUUCGAGUCCCGUCCGGAACG [A15G G48C G51A A65C] | ≤ 0.5
8 | GUUCCGUUGGCGUAGUGGUAACGCGUCUCCCUCCUAAGGAGAAGACUGCAGGUUCGAGUCCCGUACGGAACG [A15G G50A] | 0.929
9 | GUUCCGUUGGCGUAGUGGUAACGCGUCUCCCUCCUAAGGAGAAGACUGCAGGUUCGACUCCCGUAUGGAACG [A15G G50A G58C C66U] | ≤ 0.5
10 | GUUCCGUUGGCGUAGUGGUAACGCGUCUCCCUCCUAAGGAGAAGACUGCAGGUACGCGUCCCGUACGGAACG [A15G G50A U54A A57C] | 0.583
11 | GUUCCGUUGGCGUAGUGGUAACGCGUCUCCCUCCUAAGGAGAAGACUGCCGGUUCGAGUUCCGUACGGAACG [A15G G50C C60U] | ≤ 0.5
12 | GUUCCGUUGGCGUAGUGGUAACGCGUCUCCCUCCUAAGGAGAAGACUGCGAGUUCGAGUCCCGUACGGAUCG [A15G G51A A70U] | 0.533
13 | GUUCCGUUGGCGUAGUGGUAACGCGUCUCCCUCCUAAGGAGAAGACUGCGGAUUCGAGUCCCGUACUGAACG [A15G G52A G67U] | ≤ 0.5
14 | GUUCCGUUGGCGUAGUGGUAACGCGUCUCCCUCCUAAGGAGAAGACUGCGGGUUCAAGUCCCGUACGGAACG [A15G G56A] | 0.971
15 | GUUCCGUUGGCGUAGUGGUAACGCGUCUCCCUCCUAAGGAGAAGACUGCGGGUUCGAAUCCCAUACGCAACG [A15G G58A G63A G68C] | ≤ 0.5
16 | GUUCCGUUGGCGUAGUGGUAACGCGUCUCCCUCCUAAGGAGAAGACUGCGGGUUCGAGUCCCCUACGGAACG [A15G G63C] | 0.918
17 | GUUCCGUUGGCGUAGUGGUAACGCGUCUCCCUCCUAAGGAGAAGACUGCGGGUUCGAGUCCCGUACAGAACG [A15G G67A] | 0.868
18 | GUUCCGUUGGCGUAGUGGUAACGCGUCUCCCUCCUAAGGAGAAGACUGCGGGUUCGAGUCCCGUACCGAACG [A15G G67C] | 0.706
19 | GUUCCGUUGGCGUAGUGGUAACGCGUCUCCCUCCUAAGGAGAAGACUGCGGGUUCGAGUCCCGUACUGAACG [A15G G67U] | 0.662

Row | Variant | yeast fitness
20 | GUUCCGUUGGCGUAGUGGUAACGCGUCUCCCUCCUAAGGAGAAGACUGCGGGUUCGAGUCCCGUACGAAACG [A15G G68A] | 0.894
21 | GUUCCGUUGGCGUAGAGGUGACGCGUCUCCCUCCUAAGGAGGAGACUGCGGGUUCGAGUCCCGUACGGAACG [A15G U16A A20G A42G] | 0.577
22 | GUUCCGUUGGCGUAGAGGUAACGCGUCUCCCUCCUAAGGAGAAGUCUGCGGGUUCGAGUCCCGUACGGAACG [A15G U16A A45U] | 0.642
23 | GUUCCGUUGGCGUAGUGGAAACGCGUCUCCCUCCUAAGGAGAAGACUGCGGGUUCGAGUCCCGUACGGUACG [A15G U19A A69U] | 0.729
24 | GUUCCGUUGGCGUAGUGGAAACGCGUCACCCUCCUAAGGAGAAGACUGCGGGUUCGAGUCCCGUACGGAACG [A15G U19A U28A] | ≤ 0.5
25 | GUUCCGUUGGCGUAGUGGAAACGCGUCACCCUCCUAAGGAGAAGACUGCGGGUUAGAGUCCCGUUCGGAACG [A15G U19A U28A C55A A65U] | ≤ 0.5
26 | GUUCCGUUGGCGUAGUGGCAACGCGUCUCCCUCCUAAGGAGAAGACUGCGGGUUCGAGUCCCGUACGGAACG [A15G U19C] | 0.985
27 | GUUCCGUUGGCGUAGUGGCAACGCGUCUCCCUCCUAUGGAGAAGACUGUGAGUUCGAGUACCGUACGGAACG [A15G U19C A37U C49U G51A C60A] | ≤ 0.5
28 | GUUCCGUUGGCGUAGUGGCAACGCGUCUCCCUCCUAUGGAGAAGACUGUGAGUUCGAGUCCCGAACGGAACG [A15G U19C A37U C49U G51A U64A] | ≤ 0.5
29 | GUUCCGUUGGCGUAGUGGCAACGCGUCUUCCUCCUAGGGAGAAGACUGCGGGUUCGAGUCCCGUACGGAACG [A15G U19C C29U A37G] | ≤ 0.5
30 | GUUCCGUUGGCGUAGUGGCAACGCGUCUCCCUCCUAAGGAGAAGACUGCGCGUUUGAGUCCCGUACGGAACG [A15G U19C G51C C55U] | 0.582
31 | GUUCCGUUGGCGUAGUGGGAACGCGUCUCCCUCCUAAGGAGAAGACUGCGGGUUCGAGUCCCGUACGGAACG [A15G U19G] | 0.985
32 | GUUCCGUUGGCGUAGUGGGAACGCGUCUCCCUCCUAAGGGGAAGACUGCGGGUUCGAGUCCCGUACGGAACG [A15G U19G A40G] | 0.582
33 | GUUCCGUUGGCGUAGUGGGAACGCGUCUCCCUCCUAAGGAGGAGACUGCGGGUUCGAGUCCCGUACGGAACG [A15G U19G A42G] | 0.702
34 | GUUCCGUUGGCGUAGUGGGAACGCGUCUCCCUCCUAAGGAGAAGACUGCGGGUUCGAGUCCCGUACGGCACG [A15G U19G A69C] | 0.721
35 | GUUCCGUUGGCGUAGUGGGAACGCGUCUCCCUCCUAAGGAGAAGACUGCGGGUUCGAGUCCCGUAUGGAACG [A15G U19G C66U] | 0.721
36 | GUUCCGUUGGCGUAGUGGUAACGCGACUCCCUCCUAAGGAGAAGACUGCGGGUUCGAGUCCCGUACGGAACG [A15G U26A] | 1.04
37 | GUUCCGUUGGCGUAGUGGUAACGCGCCUCCCUCCUAAGGAGAAGACUGCGGGUUCAAGUCCCGUACGGUACG [A15G U26C G56A A69U] | ≤ 0.5
